# According to ChEMBL document CHEMBL1142436, “Design and synthesis of 4-substituted indolo[3,2-e][1,2,3]triazolo[1,5-a]pyrimidine derivatives with antitumor activity” (2008):
# Assays:
# Assay type in all cases: functional
# SK-MEL-28 = test: Growth inhibition of human SK-MEL28 cells after 48 hrs; details: SK-MEL-28, 48 h
# How it was run: (§1)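 NCI ~60-line screen. Cells were grown in RPMI 1640 with 5% FBS and 2 mM L-glutamine and plated at 5000–40000 cells/well. After a 24 h preincubation, five drug concentrations from DMSO stocks were added for 48 h at 37 °C. Cells were TCA-fixed, stained with SRB and read at 515 nm. GI50 was taken from time-zero and control absorbances and reported as pGI50.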
# COLO 205 = test: Growth inhibition of human COLO205 cells after 48 hrs; details: COLO 205, 48 h; how it was run: as §1
# HT-29 = test: Growth inhibition of human HT29 cells after 48 hrs; details: HT-29, 48 h; how it was run: as §1
# SK-MEL-2 = test: Growth inhibition of human SK-MEL2 cells after 48 hrs; details: SK-MEL-2, 48 h; how it was run: as §1
# HOP-62 = test: Growth inhibition of human HOP62 cells after 48 hrs; details: HOP-62, 48 h; how it was run: as §1
# M14 = test: Growth inhibition of human M14 cells after 48 hrs; details: M14, 48 h; how it was run: as §1
# OVCAR-3 = test: Growth inhibition of human OVCAR-3 cells after 48 hrs; details: OVCAR-3, 48 h; how it was run: as §1
# UACC-62 = test: Growth inhibition of human UACC62 cells after 48 hrs; details: UACC-62, 48 h
# How it was run: (§2)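 NCI 60-line screen: cells in RPMI 1640 with 5% FBS and 2 mM L-glutamine, plated at 5000–40000 cells/well, grown 24 h (37 °C, 5% CO₂), then exposed to five 10-fold or ½-log dilutions (DMSO stock) for 48 h. Fixed with TCA (final 10% for adherent cells, 16% for suspension cells), then SRB stained with absorbance at 515 nm. GI50 from percentage growth relative to time-zero and control wells.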
# NCI-H522 = test: Growth inhibition of human NCI-H522 cells after 48 hrs; details: NCI-H522, 48 h, read-out: pTGI (converted); how it was run: as §1
# SF-295 = test: Growth inhibition of human SF295 cells after 48 hrs; details: SF-295, 48 h; how it was run: as §1
# NCI-H226 = test: Growth inhibition of human NCI-H226 cells after 48 hrs; details: NCI-H226, 48 h; how it was run: as §1
# LOX IMVI = test: Growth inhibition of human LOXIMVI cells after 48 hrs; how it was run: as §1
# Malme-3M = test: Growth inhibition of human MALME3M cells after 48 hrs; how it was run: as §1
# SNB-19 = test: Growth inhibition of human SNB19 cells after 48 hrs; details: SNB-19, 48 h; how it was run: as §2
# TK-10 = test: Growth inhibition of human TK10 cells after 48 hrs; details: TK-10, 48 h; how it was run: as §2
# UO-31 = test: Growth inhibition of human UO31 cells after 48 hrs; details: UO-31, 48 h; how it was run: as §2
# K562 = test: Growth inhibition of human K562 cells after 48 hrs; details: K562, 48 h; how it was run: as §1
# SK-MEL-5 = test: Growth inhibition of human SK-MEL5 cells after 48 hrs; details: SK-MEL-5, 48 h; how it was run: as §1
# SNB-75 = test: Growth inhibition of human SNB75 cells after 48 hrs; details: SNB-75, 48 h; how it was run: as §2
# HCT-116 = test: Growth inhibition of human HCT116 cells after 48 hrs; details: HCT-116, 48 h; how it was run: as §1
# HOP-92 = test: Growth inhibition of human HOP92 cells after 48 hrs; details: HOP-92, 48 h; how it was run: as §1
# OVCAR-4 = test: Growth inhibition of human OVCAR4 cells after 48 hrs; details: OVCAR-4, 48 h; how it was run: as §1
# IGROV-1 = test: Growth inhibition of human IGROV1 cells after 48 hrs; details: IGROV-1, 48 h; how it was run: as §1
# CCRF-CEM = test: Growth inhibition of human CCRF-CEM cells after 48 hrs; how it was run: as §1
# NCI-H23 = test: Growth inhibition of human NCI-H23 cells after 48 hrs; details: Homo sapiens, NCI-H23, 48 h; how it was run: as §1
# T47D = test: Growth inhibition of human T47D cells after 48 hrs; how it was run: as §2
# SF-539 = test: Growth inhibition of human SF539 cells after 48 hrs; details: SF-539, 48 h; how it was run: as §1
# NCI-H322M = test: Growth inhibition of human NCI-H322M cells after 48 hrs; how it was run: as §1
# HCT-15 = test: Growth inhibition of human HCT15 cells after 48 hrs; details: HCT-15, 48 h; how it was run: as §1
# ACHN = test: Growth inhibition of human ACHN cells after 48 hrs; how it was run: as §1
# A549 = test: Growth inhibition of human A549 cells after 48 hrs; details: A549, 48 h; how it was run: as §1
# [1] = Growth inhibition of human HS578T cells after 48 hrs; details: Hs-578T; how it was run: as §1
# OVCAR-8 = test: Growth inhibition of human OVCAR8 cells after 48 hrs; details: OVCAR-8, 48 h; how it was run: as §1
smiles,measurement,setting,value
CCCCN(CCCC)CCCn1c(=O)c2c3ccccc3n(C)c2n2nnc(-c3ccccc3)c12,GI50,SK-MEL-28,> 100 µM
same,TGI,SK-MEL-28; read-out: pTGI (converted),> 100 µM
same,GI50,COLO 205,5.01 µM
same,TGI,COLO 205; read-out: pTGI (converted),63.1 µM
same,GI50,HT-29,7.76 µM
same,TGI,HT-29; read-out: pTGI (converted),36.3 µM
same,GI50,SK-MEL-2,> 100 µM
same,TGI,SK-MEL-2; read-out: pTGI (converted),> 100 µM
same,GI50,HOP-62,30.9 µM
same,TGI,HOP-62; read-out: pTGI (converted),> 100 µM
same,GI50,M14,21.4 µM
same,TGI,M14; read-out: pTGI (converted),> 100 µM
same,GI50,OVCAR-3,49 µM
same,TGI,OVCAR-3; read-out: pTGI (converted),> 100 µM
same,GI50,UACC-62,22.4 µM
same,TGI,UACC-62; read-out: pTGI (converted),85.1 µM
same,TGI,NCI-H522,10.7 µM
same,GI50,SF-295,31.6 µM
same,TGI,SF-295; read-out: pTGI (converted),> 100 µM
same,GI50,NCI-H226,57.5 µM
same,TGI,NCI-H226; read-out: pTGI,> 100 µM
same,GI50,LOX IMVI,28.2 µM
same,TGI,LOX IMVI; read-out: pTGI (converted),> 100 µM
same,GI50,Malme-3M,28.2 µM
same,TGI,Malme-3M; read-out: pTGI (converted),89.1 µM
same,GI50,SNB-19,> 100 µM
same,TGI,SNB-19; read-out: pTGI (converted),> 100 µM
same,GI50,TK-10,1.91 µM
same,TGI,TK-10; read-out: pTGI (converted),22.4 µM
same,GI50,UO-31,6.03 µM
same,TGI,UO-31; read-out: pTGI (converted),46.8 µM
same,GI50,K562,13.8 µM
same,TGI,K562; read-out: pTGI (converted),> 100 µM
same,GI50,SK-MEL-5,31.6 µM
same,TGI,SK-MEL-5; read-out: pTGI (converted),> 100 µM
same,GI50,SNB-75,15.1 µM
same,TGI,SNB-75; read-out: pTGI (converted),56.2 µM
same,GI50,HCT-116,18.6 µM
same,TGI,HCT-116; read-out: pTGI (converted),> 100 µM
same,GI50,HOP-92,18.6 µM
same,TGI,HOP-92; read-out: pTGI (converted),44.7 µM
same,GI50,OVCAR-4,17.4 µM
same,TGI,OVCAR-4; read-out: pTGI (converted),83.2 µM
same,LC50,IGROV-1,> 50.1 µM
same,GI50,CCRF-CEM,4.17 µM
same,TGI,CCRF-CEM; read-out: pTGI (converted),91.2 µM
same,CC50,NCI-H23; read-out: Log LC50 (the source's name) (converted),12.9 µM
same,TGI,NCI-H23; read-out: pTGI (converted),63.1 µM
same,GI50,T47D,55 µM
same,TGI,T47D; read-out: pTGI (converted),> 100 µM
same,GI50,SF-539,66.1 µM
same,TGI,SF-539; read-out: pTGI (converted),> 100 µM
same,GI50,NCI-H322M,28.8 µM
same,TGI,NCI-H322M; read-out: pTGI (converted),> 100 µM
same,GI50,HCT-15,20.9 µM
same,TGI,HCT-15; read-out: pTGI,> 100 µM
same,GI50,ACHN,34.7 µM
same,TGI,ACHN; read-out: pTGI (converted),> 100 µM
same,GI50,A549,43.7 µM
same,TGI,A549; read-out: pTGI (converted),> 100 µM
same,GI50,[1],38.9 µM
same,TGI,[1]; read-out: pTGI (converted),> 100 µM
same,GI50,OVCAR-8,39.8 µM
same,TGI,OVCAR-8; read-out: pTGI (converted),> 100 µM
